Read-outs that look alike come from different tables or passages of the source.
Columns and labels:
aurora-C (AURKC) = settings: read-out: IC50 aurora-C; cited from earlier work
[1] = target: vascular endothelial growth factor receptor 3 (FLT4, VEGFR3); settings: read-out: IC50 FLT4 (VEGFR3); panel of 32 kinases; cited from earlier work
[2] = system: ATP-binding cassette B1 (ABCB1/MDR1); settings: in vitro; ref unpublished data (b4), 26; cited from earlier work
[3] = system: histone H3 phosphorylation; assay: histone H3 phosphorylation in skin biopsies by immunohistochemistry; assay type: in vivo, human
Procedure, shortened: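 Skin biopsies were taken at baseline and 10 min before the end of the first infusion of cycle 1. Phospho-histone H3 was stained by immunohistochemistry, giving the % change in positive cells. AURKB genotypes were compared by t-test/ANOVA.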

[4] = toxicity in first treatment cycle; assay type: in vivo, human; settings: for Neutropenia grade 3–4: No (No. patients) / Neutropenia grade 3–4: Yes (No. patients): cycle 1, RP2D
Procedure, shortened: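 Adverse events in cycle 1 were graded by NCI-CTC v3.0. Phase II patients received 330 mg/m2 on days 1, 8 and 15 (6-h) or 500 mg/m2 on days 1 and 15 (24-h) every 28 days. Genotypes were compared by two-sided chi-square.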

aurora-A (AURKA) = settings: read-out: IC50 aurora-A; cited from earlier work
[5] = cited from earlier work
[6] = system: ATP-binding cassette G2 (ABCG2/BCRP); settings: in vitro; ref unpublished data (b4), 26; cited from earlier work
aurora-B (AURKB) = settings: read-out: IC50 aurora-B; cited from earlier work
ret proto-oncogene (RET) = settings: read-out: IC50 RET; panel of 32 kinases; cited from earlier work
[7] = target: fms-related tyrosine kinase 3 (FLT3); settings: read-out: IC50 FLT3; panel of 32 kinases; cited from earlier work
[8] = pharmacokinetics in phase I cancer patients; assay type: in vivo, human
Procedure, shortened: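 In the phase I trial, the test compound was given IV on days 1, 8 and 15 every 28 days. Doses were 45–400 mg/m2 by 6-h infusion or 250–330 mg/m2 by 3-h infusion. Blood was sampled on days 1–4, 8, 15–18 and 22 of cycle 1. Clearance (L/hour/m2) came from non-compartmental analysis. Genotypes came from TaqMan assays on blood DNA and were compared by t-test/ANOVA.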

[9] = AURKA 91A > T AT, total 6 patients
[10] = AURKA 169G > A GA, total 11 patients
[11] = AURKA 169G > A GG, total 18 patients
[12] = AURKB 893G > A GA, total 8 patients
[13] = FLT3 738C > T CC, total 5 patients
[14] = FLT3 738C > T TT, total 10 patients
[15] = FLT4 1480A > G AG, total 7 patients
[16] = KDR 54G > A AA, total 5 patients
[17] = KDR 54G > A GA, total 16 patients
[18] = KDR 54G > A GG, total 9 patients
[19] = KDR 1192G > A GA, total 3 patients
[20] = KDR −92G > A AG, total 7 patients
[21] = KDR −92G > A GG, total 20 patients
[22] = KDR −604T > C TT, total 6 patients
[23] = RET 135G > A AA, total 3 patients (3 missing)
[24] = RET 135G > A GA, total 8 patients (3 missing)
[25] = RET 37412G > A GA, total 5 patients

CO[C@@H](C(=O)N1Cc2n[nH]c(NC(=O)c3ccc(N4CCN(C)CC4)cc3)c2C1)c1ccccc1 [Danusertib]
IC50 (aurora-C (AURKC)): 61 nM | IC50 [1]: < 500 nM | substrate for efflux protein ABCB1 [2]: substrate | decrease in histone H3 phosphorylation ([3]; AURKB 893G > A heterozygous genotype (GA), SD 12.2%): 84% | decrease in histone H3 phosphorylation ([3]; AURKB 893G > A homozygous wild type genotype (GG), SD 13.3%): 91% | Histone H3 phosphorylation, % change in number of positive cells, Median ± SD ([3]; phase I patients, n = 28, skin, baseline vs 10 min before end of first infusion): -92.3 ± 13.1 Δ% | Any toxicity grade 1–4 during cycle 1 ([4]; All patients N = 63): 51 (81) n (%) | Any toxicity grade 3 or 4 during cycle 1 ([4]; All patients N = 63): 22 (35) n (%) | Febrile neutropenia during cycle 1 ([4]; All patients N = 63): 1 (2) n (%) | Neutropenia grade 1–4 during cycle 1 ([4]; All patients N = 63): 34 (54) n (%) | Neutropenia grade 3 or 4 during cycle 1 ([4]; All patients N = 63): 18 (29) n (%) | Any toxicity grade 1–4 during cycle 1 ([4]; Phase I patients N = 48): 37 (77) n (%) | Any toxicity grade 3 or 4 during cycle 1 ([4]; Phase I patients N = 48): 15 (31) n (%) | Febrile neutropenia during cycle 1 ([4]; Phase I patients N = 48): 1 (2) n (%) | Neutropenia grade 1–4 during cycle 1 ([4]; Phase I patients N = 48): 25 (52) n (%) | Neutropenia grade 3 or 4 during cycle 1 ([4]; Phase I patients N = 48): 12 (25) n (%) | Any toxicity grade 1–4 during cycle 1 ([4]; RP2D patients N = 30): 28 (93) n (%) | Any toxicity grade 3 or 4 during cycle 1 ([4]; RP2D patients N = 30): 15 (50) n (%) | Febrile neutropenia during cycle 1 ([4]; RP2D patients N = 30): 1 (3) n (%) | Neutropenia grade 1–4 during cycle 1 ([4]; RP2D patients N = 30): 19 (63) n (%) | Neutropenia grade 3 or 4 during cycle 1 ([4]; RP2D patients N = 30): […] | Neutropenia grade 3–4: No (No. patients) [4, 9]: 2 | Neutropenia grade 3–4: Yes (No. patients) [4, 9]: 4 | Neutropenia grade 3–4: No (No. patients) ([4]; AURKA 91A > T TT, total 4 patients): 4 | Neutropenia grade 3–4: No (No. patients) ([4]; AURKA 169G > A AA, total 1 patient): 1 | Neutropenia grade 3–4: No (No. patients) [4, 10]: 6 | Neutropenia grade 3–4: Yes (No. patients) [4, 10]: 5 | Neutropenia grade 3–4: No (No. patients) [4, 11]: 10 | Neutropenia grade 3–4: Yes (No. patients) [4, 11]: 8 | Neutropenia grade 3–4: No (No. patients) [4, 12]: 6 | Neutropenia grade 3–4: Yes (No. patients) [4, 12]: 2 | Neutropenia grade 3–4: No (No. patients) [4, 13]: 4 | Neutropenia grade 3–4: Yes (No. patients) [4, 13]: 1 | Neutropenia grade 3–4: Yes (No. patients) ([4]; FLT3 738C > T CT, total 15 patients): 8 | Neutropenia grade 3–4: No (No. patients) [4, 14]: 6 | Neutropenia grade 3–4: Yes (No. patients) [4, 14]: 4 | Neutropenia grade 3–4: No (No. patients) [4, 15]: 5 | Neutropenia grade 3–4: Yes (No. patients) [4, 15]: 2 | Neutropenia grade 3–4: No (No. patients) [4, 16]: 2 | Neutropenia grade 3–4: Yes (No. patients) [4, 16]: 3 | Neutropenia grade 3–4: No (No. patients) [4, 17]: 10 | Neutropenia grade 3–4: Yes (No. patients) [4, 17]: 6 | Neutropenia grade 3–4: No (No. patients) [4, 18]: 5 | Neutropenia grade 3–4: Yes (No. patients) [4, 18]: 4 | Neutropenia grade 3–4: No (No. patients) [4, 19]: 2 | Neutropenia grade 3–4: Yes (No. patients) [4, 19]: 1 | Neutropenia grade 3–4: No (No. patients) ([4]; KDR 1192G > A GG, total 27 patients): 15 | Neutropenia grade 3–4: Yes (No. patients) ([4]; KDR 1719A > T AA, total 1 patient): 1 | Neutropenia grade 3–4: No (No. patients) ([4]; KDR 1719A > T AT, total 15 patients): 8 | Neutropenia grade 3–4: Yes (No. patients) ([4]; KDR 1719A > T TT, total 14 patients): 5 | Neutropenia grade 3–4: No (No. patients) ([4]; KDR −92G > A AA, total 3 patients): 3 | Neutropenia grade 3–4: No (No. patients) [4, 20]: 4 | Neutropenia grade 3–4: Yes (No. patients) [4, 20]: 3 | Neutropenia grade 3–4: No (No. patients) [4, 21]: 10 | Neutropenia grade 3–4: Yes (No. patients) [4, 21]: 10 | Neutropenia grade 3–4: Yes (No. patients) ([4]; KDR −604T > C CC, total 9 patients): 2 | Neutropenia grade 3–4: Yes (No. patients) ([4]; KDR −604T > C TC, total 15 patients): 8 | Neutropenia grade 3–4: No (No. patients) [4, 22]: 3 | Neutropenia grade 3–4: Yes (No. patients) [4, 22]: 3 | Neutropenia grade 3–4: No (No. patients) [4, 23]: 1 | Neutropenia grade 3–4: Yes (No. patients) [4, 23]: 2 | Neutropenia grade 3–4: No (No. patients) [4, 24]: 6 | Neutropenia grade 3–4: Yes (No. patients) [4, 24]: 2 | Neutropenia grade 3–4: No (No. patients) ([4]; RET 37412G > A AA, total 1 patient): 1 | Neutropenia grade 3–4: No (No. patients) [4, 25]: 2 | Neutropenia grade 3–4: Yes (No. patients) [4, 25]: 3 | Neutropenia grade 3–4: Yes (No. patients) ([4]; RET 37412G > A GG, total 24 patients): 10 | IC50 (aurora-A (AURKA)): […] | clearance ([5]; 3-hour infusion schedule): 16.2 L/hour/m^2 | clearance ([5]; 6-hour infusion schedule): 18.0 L/hour/m^2 | dose linearity of pharmacokinetics ([5]; over the dose-range studied, phase I): linear pharmacokinetics | elimination half-life ([5]; phase I study, intravenous): about 30 h | plasma clearance (range) ([5]; phase I study, intravenous): 10 to 59 L/h | substrate for efflux protein ABCG2 [6]: substrate | IC50 (aurora-B (AURKB)): […] | IC50 (ret proto-oncogene (RET)): < 500 nM | IC50 [7]: < 500 nM | Clearance d1c1 Mean ([8]; ABCB1 1236C > T CC, 16 patients): 17.8 L/hour/m^2 | Clearance d1c1 Mean ([8]; ABCB1 1236C > T CT, 21 patients): 18.3 L/hour/m^2 | Clearance d1c1 Mean ([8]; ABCB1 1236C > T TT, 10 patients): 18.6 L/hour/m^2 | Clearance d1c1 Mean ([8]; ABCB1 2677G > A/T GG, 17 patients): 18.2 L/hour/m^2 | Clearance d1c1 Mean ([8]; ABCB1 2677G > A/T GT, 20 patients): 18.5 L/hour/m^2 | Clearance d1c1 Mean ([8]; ABCB1 2677G > A/T TT, 10 patients): 17.7 L/hour/m^2 | Clearance d1c1 Mean ([8]; ABCB1 3435C > T CC, 13 patients): 19.5 L/hour/m^2 | Clearance d1c1 Mean ([8]; ABCB1 3435C > T CT, 21 patients): 17.7 L/hour/m^2 | Clearance d1c1 Mean ([8]; ABCB1 3435C > T TT, 13 patients): 17.8 L/hour/m^2 | Clearance d1c1 Mean ([8]; ABCG2 346G > A GA, 2 patients): 18.6 L/hour/m^2 | Clearance d1c1 Mean ([8]; ABCG2 346G > A GG, 45 patients): 18.2 L/hour/m^2 | Clearance d1c1 Mean ([8]; ABCG2 421C > A CA, 11 patients): 18.8 L/hour/m^2 | Clearance d1c1 Mean ([8]; ABCG2 421C > A CC, 36 patients): 18.1 L/hour/m^2 | Clearance d1c1 Mean ([8]; ABCG2 15994G > A AA, 3 patients): 16.5 L/hour/m^2 | Clearance d1c1 Mean ([8]; ABCG2 15994G > A GA, 21 patients): 18.2 L/hour/m^2 | Clearance d1c1 Mean ([8]; ABCG2 15994G > A GG, 23 patients): 18.5 L/hour/m^2 | Clearance d1c1 Mean ([8]; FMO3 15167G > A AA, 12 patients): 16.9 L/hour/m^2 | Clearance d1c1 Mean ([8]; FMO3 15167G > A GA, 20 patients): 18.1 L/hour/m^2 | Clearance d1c1 Mean ([8]; FMO3 15167G > A GG, 15 patients): 19.5 L/hour/m^2 | Clearance d1c1 Mean ([8]; FMO3 18281G > A AA, 1 patient): 34.0 L/hour/m^2 | Clearance d1c1 Mean ([8]; FMO3 18281G > A GA, 11 patients): 17.2 L/hour/m^2 | Clearance d1c1 Mean ([8]; FMO3 18281G > A GG, 35 patients): 18.1 L/hour/m^2 | Clearance d1c1 Mean ([8]; FMO3 21443A > G AA, 27 patients): 19.2 L/hour/m^2 | Clearance d1c1 Mean ([8]; FMO3 21443A > G AG, 18 patients): 16.9 L/hour/m^2 | Clearance d1c1 Mean ([8]; FMO3 21443A > G GG, 2 patients): 16.4 L/hour/m^2 | Clearance day 1 cycle 1, Median ± SD ([8]; phase I patients, n = 47): 17.8 ± 5.8 L/hour/m^2
